Assay results reported in ChEMBL document CHEMBL3352487, “Synthesis, antibacterial activity, and biological evaluation of formyl hydroxyamino derivatives as novel potent peptide deformylase inhibitors against drug-resistant bacteria” (Eur J Med Chem, 2014).
≈ marks a conversion by molar mass, not a printed value.

Legend:
Streptococcus pyogenes [1] = assay: Antimicrobial activity against Streptococcus pyogenes 1307006P after 24 hrs by broth microdilution method; format: functional
How it was run: (§1)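 Broth microdilution following NCCLS M7-A4; ATCC strains and clinical isolates from a provincial hospital.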

Escherichia coli [2] = assay: Antimicrobial activity against Escherichia coli isolate 1 after 24 hrs by broth microdilution method; format: functional; settings: isolate 1, 24 h; how it was run: as §1
Staphylococcus aureus [3] = assay: Antimicrobial activity against methicillin-susceptible Staphylococcus aureus after 24 hrs by broth microdilution method; format: functional; how it was run: as §1
Staphylococcus aureus [4] = assay: Antimicrobial activity against methicillin-resistant Staphylococcus aureus after 24 hrs by broth microdilution method; format: functional
How it was run: (§2)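 Broth microdilution following NCCLS M7-A4, using ATCC strains and clinical isolates from a provincial hospital.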

Enterococcus faecium = assay: Antimicrobial activity against Enterococcus faecium X7501 after 24 hrs by broth microdilution method; format: functional; settings: X7501, 24 h; how it was run: as §1
Streptococcus pneumoniae [5] = assay: Antimicrobial activity against Streptococcus pneumoniae ERY2 after 24 hrs by broth microdilution method; format: functional; settings: ERY2, 24 h; how it was run: as §1
[6] = Mean residence time (0 to t) in Sprague-Dawley rat at 25 mg/kg, po; format: ADME, organism-based; parameters: dose 25 mg/kg, route oral; settings: in vivo
Haemophilus influenzae [7] = assay: Antimicrobial activity against Haemophilus influenzae H128 after 24 hrs by broth microdilution method; format: functional; settings: H128, 24 h; how it was run: as §1
Staphylococcus aureus [8] = assay: Antimicrobial activity against Staphylococcus aureus OXFORD after 24 hrs by broth microdilution method; format: functional; how it was run: as §2
Streptococcus pyogenes [9] = assay: Antimicrobial activity against Streptococcus pyogenes 1308007P after 24 hrs by broth microdilution method; format: functional; how it was run: as §1
Haemophilus influenzae [10] = assay: Antimicrobial activity against Haemophilus influenzae Q1 after 24 hrs by broth microdilution method; format: functional; settings: Q1, 24 h; how it was run: as §1
[11] = Clearance in Sprague-Dawley rat at 5 mg/kg, iv; format: ADME, organism-based; parameters: dose 5 mg/kg, route intravenous; settings: in vivo
Staphylococcus aureus [12] = assay: Antimicrobial activity against Staphylococcus aureus after 24 hrs by broth microdilution method; format: functional; how it was run: as §1
[13] = AUC (0 to t) in Sprague-Dawley rat at 25 mg/kg, po; format: ADME, organism-based; parameters: dose 25 mg/kg, route oral; settings: plasma
[14] = Tmax in Sprague-Dawley rat at 25 mg/kg, po; format: ADME, organism-based; parameters: dose 25 mg/kg, route oral; settings: in vivo
hERG (KCNH2) [15] = target: T1, hERG (KCNH2) (Homo sapiens, UniProt Q12809); assay: Inhibition of human ERG at 1 uM
[16] = Cmax in Sprague-Dawley rat at 25 mg/kg, po; format: ADME, organism-based; parameters: dose 25 mg/kg, route oral; settings: in vivo
Staphylococcus aureus [17] = assay: Antimicrobial activity against Staphylococcus aureus WCUH29 after 24 hrs by broth microdilution method; format: functional; settings: WCUH29, 24 h; how it was run: as §1
Escherichia coli [18] = assay: Antimicrobial activity against Escherichia coli isolate 3 after 24 hrs by broth microdilution method; format: functional; settings: isolate 3, 24 h; how it was run: as §1
Escherichia coli [19] = assay: Antimicrobial activity against Escherichia coli isolate 2 after 24 hrs by broth microdilution method; format: functional; settings: isolate 2, 24 h; how it was run: as §1
[20] = AUC (0 to t) in Sprague-Dawley rat at 5 mg/kg, iv; format: ADME, organism-based; parameters: dose 5 mg/kg, route intravenous; settings: plasma
[21] = Mean residence time (0 to t) in Sprague-Dawley rat at 5 mg/kg, iv; format: ADME, organism-based; parameters: dose 5 mg/kg, route intravenous; settings: in vivo
Enterococcus faecalis = assay: Antimicrobial activity against Enterococcus faecalis Isolate 1 after 24 hrs by broth microdilution method; format: functional; settings: Isolate 1, 24 h; how it was run: as §1
[22] = Oral bioavailability in Sprague-Dawley rat at 25 mg/kg; format: ADME, organism-based; settings: in vivo
Streptococcus pneumoniae [23] = assay: Antimicrobial activity against Streptococcus pneumoniae 1629 after 24 hrs by broth microdilution method; format: functional; settings: Streptococcus pneumoniae, 1629, 24 h; how it was run: as §1
[24] = Volume of distribution at steady state in Sprague-Dawley rat at 5 mg/kg, iv; format: ADME, organism-based; parameters: dose 5 mg/kg, route intravenous; settings: in vivo, read-out: Vdss
[25] = Half life in Sprague-Dawley rat at 5 mg/kg, iv; format: ADME, organism-based; parameters: dose 5 mg/kg, route intravenous; settings: in vivo
[26] = AUC (0 to infinity) in Sprague-Dawley rat at 25 mg/kg, po; format: ADME, organism-based; parameters: dose 25 mg/kg, route oral, time infinity; settings: plasma
Streptococcus pneumoniae [27] = assay: Antimicrobial activity against Streptococcus pneumoniae N1387 after 24 hrs by broth microdilution method; format: functional; settings: N1387, 24 h; how it was run: as §1
Moraxella catarrhalis = assay: Antimicrobial activity against Moraxella catarrhalis 1502 after 24 hrs by broth microdilution method; format: functional; settings: Moraxella catarrhalis, 1502, 24 h; how it was run: as §1
[28] = AUC (0 to infinity) in Sprague-Dawley rat at 5 mg/kg, iv; format: ADME, organism-based; parameters: time infinity, dose 5 mg/kg, route intravenous; settings: plasma
hERG (KCNH2) [29] = target: T1, hERG (KCNH2); assay: Inhibition of human ERG at 10 uM
[30] = Half life in Sprague-Dawley rat at 25 mg/kg, po; format: ADME, organism-based; parameters: dose 25 mg/kg, route oral; settings: in vivo
Haemophilus influenzae [31] = assay: Antimicrobial activity against AcrA-deficient Haemophilus influenzae H128 after 24 hrs by broth microdilution method; format: functional; settings: H128, 24 h; how it was run: as §1
[32] = test system: Staphylococcus epidermidis; assay: Antimicrobial activity against Staphylococcus epidermidis after 24 hrs by broth microdilution method; format: functional; how it was run: as §1
[33] = Solubility of the compound in artificial intestinal juice measured every 2 hrs for 12 hrs by HPLC analysis; format: physicochemical; settings: simulated gi fluid
[34] = Stability of the compound in artificial intestinal juice measured every 2 hrs for 12 hrs by HPLC analysis; format: physicochemical; settings: simulated gi fluid
[35] = Solubility of the compound in artificial gastric juice measured every 2 hrs for 12 hrs by HPLC analysis; format: ADME; settings: simulated gi fluid
[36] = Stability of the compound in artificial gastric juice measured every 2 hrs for 12 hrs by HPLC analysis; format: ADME; settings: simulated gi fluid

T1 sequence (Q12809 whole entry): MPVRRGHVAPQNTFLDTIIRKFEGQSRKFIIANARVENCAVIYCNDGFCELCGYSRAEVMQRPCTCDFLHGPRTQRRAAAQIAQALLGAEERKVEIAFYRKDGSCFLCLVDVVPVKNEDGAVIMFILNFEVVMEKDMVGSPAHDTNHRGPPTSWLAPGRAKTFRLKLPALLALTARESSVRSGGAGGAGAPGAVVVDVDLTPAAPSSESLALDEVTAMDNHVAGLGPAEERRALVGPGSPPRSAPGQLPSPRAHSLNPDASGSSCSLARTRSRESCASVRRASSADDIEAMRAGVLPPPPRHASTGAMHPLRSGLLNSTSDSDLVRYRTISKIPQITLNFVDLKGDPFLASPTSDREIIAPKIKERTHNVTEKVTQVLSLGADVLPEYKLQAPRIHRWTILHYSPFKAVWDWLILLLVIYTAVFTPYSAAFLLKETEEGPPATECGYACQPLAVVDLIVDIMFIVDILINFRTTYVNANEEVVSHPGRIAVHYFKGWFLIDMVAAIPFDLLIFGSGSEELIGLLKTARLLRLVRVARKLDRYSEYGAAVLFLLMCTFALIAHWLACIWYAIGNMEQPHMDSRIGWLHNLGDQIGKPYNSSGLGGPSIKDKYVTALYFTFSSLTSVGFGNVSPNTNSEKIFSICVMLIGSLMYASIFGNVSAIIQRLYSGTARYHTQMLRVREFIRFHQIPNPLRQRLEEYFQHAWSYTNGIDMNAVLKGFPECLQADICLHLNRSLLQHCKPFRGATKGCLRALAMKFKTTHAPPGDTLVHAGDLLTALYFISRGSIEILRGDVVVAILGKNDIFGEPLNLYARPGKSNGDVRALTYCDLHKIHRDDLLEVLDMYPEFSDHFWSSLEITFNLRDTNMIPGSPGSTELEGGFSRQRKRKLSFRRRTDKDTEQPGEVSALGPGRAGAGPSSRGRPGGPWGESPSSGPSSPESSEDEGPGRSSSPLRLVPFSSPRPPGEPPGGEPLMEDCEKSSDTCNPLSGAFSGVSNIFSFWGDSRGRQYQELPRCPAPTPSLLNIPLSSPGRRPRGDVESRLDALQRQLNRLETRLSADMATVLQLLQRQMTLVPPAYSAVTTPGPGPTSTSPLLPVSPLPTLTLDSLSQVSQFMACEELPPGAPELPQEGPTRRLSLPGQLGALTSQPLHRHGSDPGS

SMILES	MIC (Escherichia coli [2]) [µg/mL]	MIC (Staphylococcus aureus [3]) [µg/mL]	MIC (Staphylococcus aureus [4]) [µg/mL]	MRT last [6] [h]	clearance [11] [mL/min/kg]	MIC (Staphylococcus aureus [12]) [µg/mL]	AUC(0-t) [13] [ng·h/mL]	Tmax [14] [h]	inhibition at 1 µM (hERG (KCNH2) [15]) [%]	Cmax [16] [ng/mL]	MIC (Escherichia coli [19]) [µg/mL]	AUC(0-t) [20] [ng·h/mL]	MRT last [21] [h]	bioavailability [22] [%]	Vd [24] [L/kg]	half-life [25] [h]	AUC(0-inf) [26] [ng·h/mL]	AUC(0-inf) [28] [ng·h/mL]	inhibition at 10 µM (hERG (KCNH2) [29]) [%]	half-life [30] [h]	further results
O=CN(O)C[C@@H](CC1CCCC1)C(=O)N1CC=C[C@H]1C(=O)Nc1ccc(F)c[n+]1[O-]	64 (≈ 152 µM)	0.5 (≈ 1.19 µM)	0.25 (≈ 0.595 µM)	2.01	51.7	0.25 (≈ 0.595 µM)	1630	0.375	1.15	956	32 (≈ 76.1 µM)	1610	0.503	22.4	1.6	0.807	1810	1620	0.89	2.58	MIC (Streptococcus pyogenes [1]): 0.25 µg/mL (≈ 0.595 µM); MIC (Enterococcus faecium): 1 µg/mL (≈ 2.38 µM); MIC (Streptococcus pneumoniae [5]): 0.25 µg/mL (≈ 0.595 µM); MIC (Haemophilus influenzae [7]): 2 µg/mL (≈ 4.76 µM); MIC (Staphylococcus aureus [8]): 0.5 µg/mL (≈ 1.19 µM); MIC (Streptococcus pyogenes [9]): 0.5 µg/mL (≈ 1.19 µM); MIC (Haemophilus influenzae [10]): 1 µg/mL (≈ 2.38 µM); MIC (Staphylococcus aureus [17]): 0.125 µg/mL (≈ 0.297 µM); MIC (Escherichia coli [18]): 64 µg/mL (≈ 152 µM); MIC (Enterococcus faecalis): 2 µg/mL (≈ 4.76 µM); MIC (Streptococcus pneumoniae [23]): 0.5 µg/mL (≈ 1.19 µM); MIC (Streptococcus pneumoniae [27]): 0.125 µg/mL (≈ 0.297 µM); MIC (Moraxella catarrhalis): ≤ 0.06 µg/mL; MIC (Haemophilus influenzae [31]): ≤ 0.06 µg/mL; MIC [32]: 0.25 µg/mL (≈ 0.595 µM)
CCCC[C@H](CN(O)C=O)C(=O)N1CC=C[C@H]1C(=O)Nc1ncc(C)s1	32 (≈ 84.1 µM)	0.25 (≈ 0.657 µM)	0.125 (≈ 0.329 µM)	2.45	17	0.0625 (≈ 0.164 µM)	21800	0.625	5.7	12400	16 (≈ 42.1 µM)	4920	0.952	88.7	1.01	4.08	21900	4930	5.5	2.56	solubility [33]: soluble; Stability [34]: Stable; solubility [35]: soluble; MIC [32]: 0.25 µg/mL (≈ 0.657 µM); Stability [36]: Stable
